Most compounds without a hit are left out; they make up all but 7.1% or so of the library.
PTEN del growth: growth suppressors of cells with PTEN tumor suppressor deletion; HCT116 PTEN-null viability, CellTiter-Glo, 60 h; active compounds read low; viability, % at 10 µM; actives 1.2% (n = 140,000); AID 827;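 active means viability at or below a set limit, 4 SD under the median of all tested compounds, cut at about 3.7% in these data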;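 further: PTEN knockout HCT116 line with beta catenin targeted HCT116 as companion control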
HUVEC inhibit: blocks proliferation of human endothelial cells. actives 1.1% (n = 86,000). viability, % at 10 µM (by protocol). AID 648. HUVEC proliferation, CellTiter-Glo luminescence, 72 h; active compounds read low;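 active means viability at or below 30%; inactive means viability above 30%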
Lung fibro prol: blocks proliferation of human lung fibroblasts. LL 47 human lung fibroblast viability, ATP luminescence; active compounds read low. viability, % at 10 µM. actives 1.1% (n = 85,000). AID 719;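 active means viability at or below 50% in the single dose screen; inactive means viability above 50%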;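 further: compound exposure lasted 72 h before the ATP readout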
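Material: Human LL 47 lung fibroblast cells | Input: 1,150 cells/well | Buffer or medium: IMEM plus 15% FBS | Compound dosing: 0.1% DMSO in all compound wells | Times: Overnight cell rest, 72 h compound treatment at 37 °C | Signal: CellTiter-Glo luminescence measuring cellular ATP | Measure: % viability versus median cells-only luminescence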
Cav3 T inh: blocks human Cav3.2 T-type calcium channel. B-score at 10 µM. actives 4% (n = 100,000). AID 449739. O95180. Cav3.2-expressing cells, Fluo-4 calcium fluorescence FDSS; active compounds read low;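 active means single-dose well whose peak fluorescence ratio is a statistical outlier from its plate by either plate-standardised score or position-corrected B-score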
bCat KO growth: beta-catenin-lacking colon tumor cell growth suppression; HCT116 beta-catenin knockout viability, CellTiter-Glo, 60 h; active compounds read low; viability, % at 10 µM; actives 1.5% (n = 140,000);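 active means viability at or under a set limit, the compound median less 4 SD, cut at about 6% in these data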
H69AR inhibit: blocks growth of human H69AR lung tumor cells | AID 598 | H69AR lung tumor viability, ATP luminescence, 72 h; active compounds read low | actives 6% (n = 85,000) | viability, % at 10 µM;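 active means viability at or below 40%; inactive means viability above 40%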;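 further: multidrug resistant small cell line overexpressing MRP-1 efflux transporter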
Hits are given with their value; n = inactive; x = no result shown.

SMILES | PTEN del growth | HUVEC inhibit | Lung fibro prol | Cav3 T inh | bCat KO growth | H69AR inhibit
COc1ccccc1CCC(=O)Nc1nc2ccccc2[nH]1 | n | n | n | n | n | 21.1
CC(Oc1ccc(Cl)cc1Cl)c1nc(-c2ccc(NC(=O)c3ccco3)cc2)no1 (stereo not drawn) | n | n | n | n | n | n
Cn1c(=O)[nH]c(=O)c2c1nc1n2CCCN1CCc1ccccc1 | n | n | n | n | n | n
COC(=O)c1ccc(-c2ccco2)n1Cc1nc(-c2ccc(OC)c(OC)c2)oc1C | n | n | n | n | n | 36
CCOc1ccc(NC(=O)CSCc2cnn(-c3ccccc3)c2-n2cccc2)cc1 | n | n | n | -10.2 | n | n
CCN(CC)CCn1c(NCc2ccco2)nc2ccccc21 | n | n | n | n | n | n
Cc1ccc(S(=O)(=O)Nc2ccc3c(c2)c2c(n3S(=O)(=O)c3ccc(C)cc3)CCCC2=O)cc1 | n | x | x | x | n | x
O=c1[nH]c(N2CCN(c3ccccc3)CC2)nc2c1CCC2 | n | n | n | n | n | n
Cc1c(NC(=O)c2cnn3c2NC(c2ccc(Br)cc2)CC3C(F)(F)F)c(=O)n(-c2ccccc2)n1C (stereo not drawn) | n | n | n | -7.8 | n | n
COC(=O)CNc1nc(-c2cccnc2)nc2ccccc12 | n | n | n | n | n | n
CCOC(=O)c1c(-c2ccc(OC)cc2)csc1NC(=O)CSc1ccccc1 | n | x | x | -4.76 | n | x
CC(C)(C)OC(=O)N1CCC[C@H]1c1nnc(SCc2c(Cl)cccc2Cl)o1 | n | n | n | -6.8 | n | n
CCOC(=O)c1oc2ccccc2c1CSc1nnnn1-c1ccc(C)cc1 | n | n | n | -3.9 | n | n
Cc1ccc(-c2nnc(Sc3nc4ccccc4o3)c3ccccc23)cc1 | n | x | x | n | n | x
CCOC(=O)c1c(C)[nH]c(C(=O)OCC(=O)Nc2cc(C)c(Cl)cc2OC)c1C | 1.5 | x | x | n | 1.6 | x
CCOC(=O)N1CCC(n2c(SCC(=O)NCc3ccccc3)nc3ccccc3c2=O)CC1 | n | n | n | n | n | n
Cc1ccc(-c2ccc(/C=N\NC(=O)c3cc4c(ccc5ccccc54)o3)o2)cc1[N+](=O)[O-] | 0.6 | x | x | x | 1.2 | x
CC(C)c1ccc(S(=O)(=O)N2CCN(CC(=O)Nc3ccc4c(c3)OCO4)CC2)cc1 | n | n | n | -6.92 | n | n
COc1ccccc1N1C(=O)C2ON(c3ccccc3)C(c3ccc(N(C)C)cc3)C2C1=O (stereo not drawn) | n | n | n | x | n | 10.6
COc1ccc(-n2c(SCC(=O)Nc3ccc4c(c3)OCO4)nc3ccccc3c2=O)cc1 | n | n | n | n | n | n
CCN(c1ccccc1)S(=O)(=O)c1cc(C(=O)Oc2ccc3c(C)cc(=O)oc3c2)ccc1C | n | x | x | x | n | x
CCCCCCCCOC(=O)C1=C(C)Nc2nnnn2C1c1cccs1 (stereo not drawn) | n | 2.5 | n | n | n | n
CC(/C=C/c1ccccc1)=N\NC(=O)Cn1nc(C)cc1C | n | x | x | x | n | x
O=C(N/N=C/C1C(c2ccccc2)C1(Cl)Cl)c1cccc(Br)c1 (stereo not drawn) | n | x | x | -6.7 | n | x
COc1ccc2[nH]c3c(N4CCN(Cc5ccc6c(c5)OCO6)CC4)ncnc3c2c1 | n | n | n | n | n | n
SMILES | PTEN del growth | HUVEC inhibit | Lung fibro prol | Cav3 T inh | bCat KO growth | H69AR inhibit
CC(C)OC(=O)c1cccc(-c2ccc(C=O)o2)c1 | n | x | x | x | n | x
CCOc1ccccc1C1CC(=O)NC2=C1C(=O)CCC2 (stereo not drawn) | n | n | n | n | n | 23
Cn1ccnc1SCC(=O)Nc1cc(S(=O)(=O)N2CCOCC2)ccc1Cl | n | x | x | x | n | x
Cc1ccc(C(=O)c2c[nH]c3c(F)cc(F)cc3c2=O)cc1 | n | x | x | x | n | x
O=C(/C=C/c1ccccc1)NCCSc1ccc(Cl)cc1 | n | x | x | -4.3 | n | x
CCOC(=O)c1cc(C#N)c(SCC(=O)c2cc(C#N)c(SC)nc2C)nc1C | x | n | x | x | x | 12
Cc1ccc(NCC(=O)Nc2ccc(Br)cc2)cc1F | n | x | x | x | n | x
COc1ccc(NS(=O)(=O)c2ccc3nc(COc4ccc(C#N)cc4)[nH]c3c2)cc1 | n | x | x | x | n | x
COc1ccc(NC(=O)C2CCCN2S(=O)(=O)c2ccc3c(c2)CCC(=O)N3)cc1 (stereo not drawn) | n | n | n | -4.1 | n | n
CC1(C)Cc2ccccc2C(N/N=C/c2cccc(F)c2)=N1 | n | x | x | n | n | x
CC(=O)OCCCNc1cc(Sc2ccc(Cl)cc2)c2nonc2c1[N+](=O)[O-] | 1.6 | x | x | x | 1.5 | x
CCOC(=O)/C=C/C(=O)Nc1ccccc1-c1ccccc1NC(=O)/C=C/C(=O)OCC | 2.0 | x | x | x | 3.9 | x
Cc1cccc(N2CCN(c3cccc(C)c3)C2c2cccnc2)c1 | n | n | n | -4.8 | n | n
c1ccc(Cn2c(CNc3nc4ccccc4n3CCN3CCCCC3)nc3ccccc32)cc1 | n | 14.8 | n | -3.81 | n | 9.6
CCOC(=O)c1ccc(Nc2ccc(-c3ccc(OC)c(OC)c3)nn2)cc1 | n | n | n | x | n | 32
O=C(CN1C(=O)C2C3C=CC(C4CC34)C2C1=O)OCC(=O)c1ccccc1 (stereo not drawn) | n | x | x | x | n | x
CC12C(=O)N(c3ccc(C(=O)N4CCOCC4)cc3)C(=O)C1C1c3ccccc3C2c2ccccc21 (stereo not drawn) | n | x | x | x | n | x
O=C(Nc1cc(C(F)(F)F)ccc1Cl)C(Sc1cccc[n+]1[O-])c1ccccc1 (stereo not drawn) | n | x | x | x | n | x
Cc1ccc(S(=O)(=O)N2CCN(C(=O)CSc3nc4ccccc4c(=O)[nH]3)CC2)c(C)c1 | n | n | n | n | n | n
Cc1cc(C)c2c(CN3CCN(Cc4ccc5c(c4)OCO5)CC3)cc(=O)oc2c1C | n | n | n | n | n | 33
CC1=C(C(=O)OCc2ccccc2)C(c2cccnc2)c2c(n(C)c(=O)n(C)c2=O)N1 (stereo not drawn) | n | x | x | n | n | x
COc1cc(C(=O)Oc2ccccc2/C=N/NC(=O)c2ccc(C)c(Cl)c2)cc(OC)c1OC | 2.7 | x | x | x | 5.2 | x
C=CCn1c(=O)[nH]c2cc(C(=O)N3CCN(c4ccc(C(C)=O)cc4)CC3)ccc2c1=O | n | n | n | x | n | n
COc1ccc(-c2nnn(CC(=O)Nc3sc4c(c3C#N)CCCC4)n2)cc1 | n | n | n | n | n | 6.8
CCOC(=O)c1cc(-c2ccc(C)cc2)n(CCC(=O)N2CCN(c3ccccn3)CC2)c1C | n | x | x | x | n | x
SMILES | PTEN del growth | HUVEC inhibit | Lung fibro prol | Cav3 T inh | bCat KO growth | H69AR inhibit
COc1cc(N=c2ssnc2Cl)cc(OC)c1 | n | n | n | n | n | 0.0
Cc1cccc(C)c1Nc1nnc(SC(C)C(=O)Nc2c(C)n(C)n(-c3ccccc3)c2=O)s1 (stereo not drawn) | n | x | x | x | n | x
CS(=O)(=O)N1CCN(c2ccccc2NC(=O)CSc2ccc(Cl)cc2)CC1 | n | n | n | -4 | n | n
N#CC1=C(N)OC2=C(CCc3ccccc32)C1c1ccccc1 (stereo not drawn) | n | x | x | x | n | x
S=C(NCCSCc1ccccc1Cl)Nc1ccccc1 | n | x | x | -6.4 | n | x
CCOP(=O)(OCC)c1nc(/C=C/c2ccccc2)oc1NCc1ccc(OC)cc1 | n | n | n | -5.6 | n | n

Source: PubChem BioAssay (several laboratories)
